# Yeast superoxide = caloric restriction mimetics inhibiting age-related superoxide in yeast; S. cerevisiae aged cells, superoxide DHE fluorescence; hits give low values; 0.18% of 330,000 active; superoxide response (% of plate mean), % at 10 µM;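 active means superoxide response under a set limit, about three screen SD below normal, cut at about 65% in these data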;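 further: yeast aged for seven days with compound at 30 °C before DHE staining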
# PvdQ acylase = P. aeruginosa PvdQ acylase inhibition. inhibition, % at 10 µM. 0.063% of 340,000 active. purified PvdQ acylase, fluorescence plate reader; in the data active means inhibition above about 30%, passing the limit was not always enough
# PHOSPHO1 block = inhibitors of human PHOSPHO1 phosphatase | recombinant PHOSPHO1, absorbance phosphatase assay | Q8TCT1 | inhibition, % at 13.3 µM | AID 1565 | 1.1% of 290,000 active; in the data active means inhibition above about 60%
# Target sequence (Q8TCT1 whole entry, looked up): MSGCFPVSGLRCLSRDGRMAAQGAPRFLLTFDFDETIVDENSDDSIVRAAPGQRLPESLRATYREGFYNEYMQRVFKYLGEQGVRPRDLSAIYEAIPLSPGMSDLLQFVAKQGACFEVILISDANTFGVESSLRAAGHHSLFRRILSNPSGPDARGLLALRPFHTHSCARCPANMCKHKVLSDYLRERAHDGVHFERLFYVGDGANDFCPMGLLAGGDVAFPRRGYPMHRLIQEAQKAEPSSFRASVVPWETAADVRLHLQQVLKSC
# IMP-1 inhibitor = inhibitors of Pseudomonas aeruginosa IMP-1 metallo-beta-lactamase. 0.45% of 290,000 active. AID 1556. purified IMP-1, nitrocefin hydrolysis, epi-absorbance fluorescence. inhibition, % at 5.6 µM;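 active means inhibition above the mean plus 3 SD of all compounds in the same screening run, cut at about 4.5% in these data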
#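 assay system = purified recombinant IMP-1 metallo-beta-lactamase enzyme | schedule = 15 min preincubation plus 25 min reaction at 25 °C | signal = Epi-absorbance fluorescence, 480 nm excitation, 530 nm emission | read-out basis = percent inhibition from optical density relative to buffer-blank wells | controls = IMP-1 with DMSO as 0%, enzyme-free DMSO as 100%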
# VIM-2 inhibitor = inhibitors of Pseudomonas aeruginosa VIM-2 metallo-beta-lactamase. inhibition, % at 5.6 µM. 0.89% of 290,000 active. purified VIM-2, nitrocefin hydrolysis, epi-absorbance fluorescence;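 active means inhibition above the mean of all tested compounds plus 3 SD, cutoff set per screening run, cut at about 7.5% in these data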;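 further: red hydrolysis product quenches plate fluorescence so inhibitors raise well fluorescence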
# Numbers stand for hits; i = inactive; nt = no result shown. Only some compounds are listed: those with a hit (about 2.2% of all), similar ones and a draw of the others.
SMILES,Yeast superoxide,PvdQ acylase,PHOSPHO1 block,IMP-1 inhibitor,VIM-2 inhibitor
Cc1nc2nc(-c3ccco3)nn2c(C)c1Cl,i,i,i,i,i
CCOC(=O)c1sc(NC(=O)Cc2ccc(C)cc2)nc1C,i,i,61.8,i,i
CCN(CC)c1ccc(-c2sc(Nc3ccccc3)n[n+]2-c2ccc(F)cc2)cc1,i,i,i,5.0,i
Cc1cc(-n2c(C)cc(C(=O)CSc3nnnn3-c3ccccc3)c2C)no1,i,i,i,i,i
O=C(O)CC(Cn1[nH]nnc1=S)c1ccccc1 (configuration not stated),i,i,93.5,i,i
COC(=O)c1ccc(CN(c2ccc(C(=O)O)c(O)c2)S(=O)(=O)c2ccc(Cl)c([N+](=O)[O-])c2)cc1,i,i,i,i,i
Cc1cc(OCC(=O)NCCCN2CCCC2=O)c2c(C)c(C)c(=O)oc2c1,i,i,i,i,i
CCOC(=O)c1c(C)oc2c(CN3CCN(C)CC3)c(Br)c(OC)c(O)c12,i,i,i,i,10
COCCNCC(=O)N1CCCCCC1,i,i,i,i,i
OCCn1nc2c3ccccc3nc-2n(-c2ccccc2)c1=S,i,i,76.4,i,i
O=S(=O)(c1ccc(Cl)cc1)N1CCC(N2CCCCCC2)CC1,i,i,i,5.7,i
CNC(=O)Cn1c(C)cc(=O)c2cccc(C)c21,i,nt,i,i,i
COC(=O)Cn1ncn2c(cc3oc(C)cc32)c1=O,i,i,66.2,i,i
N#CCCN1CCN(C(=S)c2ccc(-c3ccc(Cl)c(Cl)c3)o2)CC1,i,i,67.4,i,i
COc1ccc(N2C(=O)C(Cl)=C(Nc3ccccc3O)C2=O)cc1,i,i,69.5,i,i
CCCOc1ccc(N)cc1N,i,i,64.7,i,i
CC(C)CCSc1nc2[nH]ncc2c(=O)[nH]1,i,i,i,i,i
O=C(N/N=C1\CC2CC=CC12)c1ccccc1Cl (configuration not stated),i,i,i,i,i
c1c2c(cc3sc(N4CCCCC4)nc13)OCO2,i,i,i,i,i
O=[N+]([O-])c1ccccc1N/N=C1\CC2CC=CC12 (configuration not stated),i,58.1,i,i,i
COC(=O)C1=C(C(=O)OC)SC(=C2C(=S)C(C)(C)N(C(=O)CC(C)C)c3ccccc32)S1,i,i,84,i,i
COc1ccc(NC(=O)Cn2nnc(C(=O)Nc3ccc(F)c(Cl)c3)c2N)cc1,i,i,i,8.1,i
CCOc1ccc(-c2nnc(-c3cccnc3)o2)cc1OCC,i,i,i,i,11.3
CN1CCC(OC(=O)c2ccc(Cl)cc2Cl)CC1,i,i,i,i,i
COc1ccc2nc3cccc(OC)c3nc2c1,i,i,i,i,7.7
SMILES,Yeast superoxide,PvdQ acylase,PHOSPHO1 block,IMP-1 inhibitor,VIM-2 inhibitor
Clc1cccc(-c2csc(Nc3cccnc3)n2)c1,i,i,i,i,i
Cc1cccc(N2C(=O)CSC23CCCCC3)c1,i,i,i,i,i
Cc1cc2ccccc2n2c(SCC(=O)N3CCOCC3)nnc12,i,i,i,i,8.0
C/C(=N/OCO/N=C(/C)c1ccc(F)cc1)c1ccc(F)cc1,i,i,i,i,i
CN1CCC(OC(=O)c2cc3cc(Cl)cc(Cl)c3oc2=O)CC1,i,i,61.1,i,i
Cc1csc(NC(=O)c2ccc(S(=O)(=O)N(C)c3ccccc3)cc2)n1,i,i,86.2,i,i
COc1ccccc1NC(=O)c1ccccc1NC(=O)c1cccs1,i,i,i,i,i
O=C(O)C1=C[C@H](c2csc3ccccc23)C[C@H](OCCCCO)O1,nt,i,i,i,9.5
COc1cc(/C=C2\N=C3CCCCCN3C2=O)ccc1O,i,i,67.2,i,i
CCOC(=O)CNC(=O)C1(NC(=O)CNC(=O)OCc2ccccc2)CCCC1,nt,i,nt,nt,nt
c1ccc2c(Nc3ccc4c(c3)OCCO4)c3c(nc2c1)CCC3,i,i,i,i,8.2
Cc1cc(-c2ccc(S(=O)(=O)N3CCN(c4cccc(C)c4C)CC3)s2)on1,i,i,i,i,i
Cc1ccc(-n2c(C)cc(/C([O-])=C(/C(=S)Nc3ccc(F)c(Cl)c3)[n+]3ccccc3)c2C)cc1,i,i,83.7,i,i
Cc1ccc(NC(=O)CN(C)C(=O)Cc2c[nH]c3ccccc23)cc1,i,i,nt,nt,nt
O=c1c2ccccc2nc(-c2ccc([N+](=O)[O-])cc2)n1O,i,i,60.9,i,i
CCn1ccnc1CNCc1ccc(OCC(O)CN(C)Cc2ccccc2)cc1 (configuration not stated),i,i,i,i,i
COc1ccc(-c2n[nH]c(=S)n2Cc2ccco2)cc1,i,i,102,i,i
COc1cccc(/C=N/NC(=O)CNC(=O)C(c2ccccc2)c2ccccc2)c1O,i,i,i,i,i
O=C(Cc1ccc(-c2ccccc2)cc1)Nc1ccccc1,i,i,i,i,i
O=C1/C(=C/c2ccccc2F)SC(=S)N1CC(=O)N1CCCCC1c1cccnc1 (configuration not stated),i,i,i,i,i
O=C(CC1C(=O)NCCN1Cc1ccc(-c2ccccc2)cc1)NCC1CC1 (configuration not stated),i,i,60,i,i
O=[N+]([O-])c1cc2c(c(CSc3nnnn3-c3ccc(O)cc3)c1)OCOC2,i,i,i,i,i
O=c1ccn([C@@H]2O[C@H](CNCC3=Cc4cc(O)ccc4OC3)[C@@H](O)[C@H]2O)c(=O)[nH]1,nt,i,nt,nt,nt
CCOC(=O)c1c2c(c(=S)n(-c3ccccc3)c1N)CCC2,i,i,i,i,i
COc1ccccc1OCC(=O)N/N=C1/C=C(C)CC1,i,i,i,i,i
SMILES,Yeast superoxide,PvdQ acylase,PHOSPHO1 block,IMP-1 inhibitor,VIM-2 inhibitor
CCn1c(COc2cccc(C)c2)nnc1SCC(=O)N1CCCC1,i,i,i,i,i
COC(=O)c1ccc(NC(=O)c2snnc2-c2ccccc2)cc1,i,i,61.0,i,i
O=[N+]([O-])c1ccc(Sc2n[nH]c(-c3ccc(Cl)cc3Cl)n2)nc1,i,i,67.3,i,i
CCc1ccc(Nc2n[n+](-c3ccccc3)c(-c3ccc(OCc4ccccc4)cc3)s2)cc1,i,i,i,i,i
COC(=O)c1cc(-c2cccc(OC)c2)on1,i,47,i,i,i
S=c1[nH]nc(-c2ccncc2)n1Cc1ccccc1,i,i,87.7,i,i

# Source: PubChem BioAssay (several laboratories)
